Test [1] relates to A-375. Nature of the test: Cytotoxicity against human A375 cells pre-treated with 20 uM p38 inhibitor […] for 1 hr followed by 8 ug/mL compound exposure for 18 hrs by MTT assay. The class given is functional, cell-based. The gist of the method: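 A375 cells pretreated 1 h with 20 µM SP600125 (JNK) or SB203580 (p38), then exposed to compound at 8 µg/ml for 18 h. Viability by MTT (formazan in DMSO, 570 nm), expressed as % of control.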

Test [2] concerns A-375. Nature of the test: Induction of cell shrinkage in human A375 cells pre-treated with 20 uM p38 inhibitor […] for 1 hr followed by 8 ug/mL compound exposure for 18 hrs by microscopy. It is filed as functional, cell-based. The gist of the method:
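A375 cells pretreated 1 h with […] JNK inhibitor SP600125 or p38 inhibitor SB203580, then given […] compound for 18 h. Morphology imaged.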

Test [3] has as its system A-375. As to the kind of experiment: Induction of apoptosis in human A375 cells assessed as accumulation at subG1 phase at 4 ug/mL incubated for 6 hrs followed by irradiation with 8 Gy X-ray at 37 degC for 12 hrs by propidium iodide staining based flow cytometry (reference value: 2.3%). The class given is functional. The gist of the method: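 A375 cells treated at 10 or 4 µg/ml for 6 h, given 0 or 8 Gy X-ray, then 12 h more. Trypsinized, washed in PBS, fixed overnight in ice-cold 75% ethanol at −20 °C. Stained with propidium iodide, 30 min at 37 °C in the dark; DNA content and sub-G1 population read by flow cytometry.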
For orientation: Flow cytometry measures light scatter and fluorescence of single cells or particles in a stream.

Test [4] has as its system A-375. Nature of the test: Induction of apoptosis in human A375 cells assessed as caspase 3 activation at 2 ug/mL incubated for 18 hrs by fluorometric assay. It is filed as functional, cell-based. The method, boiled down: (§1)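 Cells seeded at 1 × 10⁶ per 10 cm dish and treated with 2 µg/ml alone or with 8 Gy X-ray for 18 h total. RIPA lysates clarified by spinning at 12,000 rpm for 5 min; 80 µg protein given Ac-DEVD-AMC (caspase-3), Ac-IETD-AMC (caspase-8) or Ac-LEHD-AMC (caspase-9). Incubated 2 h at 37 °C in the dark; fluorescence at 380/440 nm.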

For test [5], the system named is A-375. As to the kind of experiment: Induction of apoptosis in human A375 cells assessed as caspase 8 activation at 2 ug/mL incubated for 18 hrs by fluorometric assay. The class given is functional, cell-based. The gist of the method: as §1
The subject of test [6] is A-375. As to the kind of experiment: Induction of apoptosis in human A375 cells assessed as caspase 9 activation at 2 ug/mL incubated for 6 hrs followed by irradiation with 8 Gy X-ray at 37 degC for 12 hrs by Western blotting method. The class given is functional, cell-based. The method, boiled down: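 A375 cells treated with 2 µg/ml alone or with 8 Gy X-ray (6 h pretreatment, then 12 h; 18 h total). RIPA lysates (50 µg protein) run on SDS-PAGE and immunoblotted for caspases and PARP cleavage. Reprobed for β-actin as loading control.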
For orientation: Immunoblotting shows a protein as a band on a membrane.

Test [7] deals with A-375. As to the kind of experiment: Reduction in Bid expression in human A375 cells at 4 ug/mL incubated for 6 hrs followed by irradiation with 8 Gy X-ray at 37 degC for 12 hrs by Western blotting method. It is filed as functional, cell-based. The gist of the method:
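A375 cells given […] for 6 h, then 0 or 8 Gy X-ray at 1.5 Gy/min and 12 h further culture. Lysis in ice-cold RIPA, pH 7.4, with protease and phosphatase inhibitors; protein by BCA. […] protein per lane on SDS-PAGE, transferred to nitrocellulose. Blocked in 5% milk/TBST. Primary 1:1000, 10 h, 4 °C; HRP secondary 1:2000, 1.5 h.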

SMILES strings stand for the structures. Calls of active or inactive are those of the source. No cut-off for these calls is given here.

These results are taken from ChEMBL document CHEMBL3352644, “Selenadiazole derivatives as potent thioredoxin reductase inhibitors that enhance the radiosensitivity of cancer cells” (Eur J Med Chem, 2014).

For the compound `COc1cc(-c2nc3cc(-c4ccc5n[se]nc5c4)ccc3[nH]2)cc(OC)c1OC`, the outcome in test [1] and in test [2] was inactive. Besides, the Activity in test [3] was 57.1%. For the same compound, the result in test [4], in test [5], in test [6] and in test [7] was Active.
